What is called inhibition is the relative decrease from the control value, in per cent.

For three molecules, inhibition and Activity results are on record in ChEMBL document CHEMBL3045866, “A novel family of insect-selective peptide neurotoxins targeting insect large-conductance calcium-activated K+ channels isolated from the venom of the theraphosid spider Eucratoscelus constrictus” (Mol Pharmacol, 2011).

Molecules are shown by their SMILES. The source made the active and inactive calls. The calls are words filed in the database; no cut-off is given here. Bridge positions count the residues as written; N and C are the ends. Peptide text beside a SMILES is read from it.

Data set [1] concerns the target Voltage-dependent calcium channel alpha-1 subunit (Blattella germanica) (UniProt O18323). Put plainly: Inhibition of voltage-gated calcium channel Cav-mediated late-sustained current in Periplaneta americana (American cockroach) DUM neurons assessed as measured at holding potential -80 mV depolarized to +40 mV after 10 min by whole cell patch clamp assay in presence of CdCl2. In outline: (§1)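 BK(Ca) current in DUM neurons with 5 mM 4-AP in the bath. Toxin perfused for 10 min or to equilibrium; then 1 mM CdCl2 plus 30 nM ChTx added, and the residual current subtracted. 100-ms steps from Vh -80 mV to +30 mV, or to +40 mV in 10-mV increments for I–V. Peak (fast-transient) and 100-ms (late) amplitudes measured. IC50 from logistic fit; n = 3–6.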

Data set [2] relates to Gryllus bimaculatus. Put plainly: Neurotoxicity against third-instar nymph stage of Gryllus bimaculatus (cricket) assessed as mortality at 1.1 nmol/g measured at 15 min. It counts as functional, organism-based.
Data set [3] concerns the target Voltage-dependent calcium channel alpha-1 subunit (Blattella germanica) (UniProt O18323). The experiment in a line: Inhibition of voltage-gated calcium channel Cav-mediated fast-transient current in Periplaneta americana (American cockroach) DUM neurons assessed as measured at holding potential -80 mV depolarized to +40 mV after 10 min by whole cell patch clamp assay in presence of CdCl2. Summed up: as §1
On the technique in general: The patch-clamp technique gives a direct electrical read-out from membranes.

Data set [4] in a line: Inhibition of transient A type potassium channel IK(A) in Periplaneta americana (American cockroach) DUM neurons at 330 nM measured at holding potential -90 mV depolarized to +30 mV after 10 min by whole cell patch clamp assay in presence of CdCl2 and ChTx.
Data set [5] addresses Voltage-dependent calcium channel alpha-1 subunit (Blattella germanica) (UniProt O18323). The experiment in a line: Inhibition of voltage-gated calcium channel Cav-mediated fast-transient current in Periplaneta americana (American cockroach) DUM neurons assessed as effect on voltage-dependent activation at 6 nM measured at holding potential -80 mV in 10 mV increments depolarized to +40 mV after 10 min by whole cell patch clamp assay in presence of CdCl2. Summed up: as §1

Data set [6] in a line: Inhibition of transient A type potassium channel IK(A) in Periplaneta americana (American cockroach) DUM neurons assessed as effect on voltage-dependent activation at 330 nM measured at holding potential -90 mV depolarized to +40 mV with 100 ms increments after 10 min by whole cell patch clamp ….
Data set [7] addresses Voltage-dependent calcium channel alpha-1 subunit (Blattella germanica) (UniProt O18323). Put plainly: Inhibition of mid-low voltage activated Cav channel in Periplaneta americana (American cockroach) DUM neurons assessed as effect on voltage-dependent activation at 330 nM measured at holding potential -90 mV depolarized to +70 mV with 10 mV increments after 10 min by whole cell patch clamp assay. Summed up:
(§2)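 Ba2+ currents through M-LVA and HVA Cav channels recorded by whole-cell clamp in cockroach DUM neurons at 20–23°C. Toxin applied for 10 min via a perfusion needle. Peak IBa measured relative to control. For activation, steps from Vh -90 mV to +70 mV in 10-mV increments at 0.1 Hz. P-P/4 leak subtraction; n = 3.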

Data set [8] has as its system Mus musculus. Put plainly: Neurotoxicity against Mus musculus C57BL/6 (mouse) assessed as effect on posture at 500 pmol, icv. It counts as toxicity, organism-based. The note with it: in vivo, icv_or_intrathecal. Summed up:
(§3)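 Female C57BL/6 mice (~20 g) lightly anesthetized with diethylether. 5 µl of sample in BSA solution injected into the left cerebral ventricle. Posture, behavior and neurotoxic signs observed; n = 2.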

The nature of data set [9]: Inhibition of delayed rectifier potassium channel IK(DR) in Periplaneta americana (American cockroach) DUM neurons at 330 nM measured at holding potential -90 mV depolarized to +30 mV after 10 min by whole cell voltage clamp assay in presence of CdCl2 and ChTx relative to control.
Data set [10] is described as follows: Inhibition of delayed rectifier potassium channel IK(DR) in Periplaneta americana (American cockroach) DUM neurons assessed as effect on voltage-dependent activation at 330 nM measured at holding potential -90 mV depolarized to +40 mV with 100 ms increments after 10 min by whole cell voltage clamp ….
Data set [11] concerns Gryllus bimaculatus. The experiment in a line: Neurotoxicity against third-instar nymph stage of Gryllus bimaculatus (cricket) assessed as paralysis at 1.1 nmol/g measured within 5 min. It counts as functional, organism-based.
Data set [12] can be described thus: Reversible inhibition of Potassium channel Kv in Periplaneta americana (American cockroach) DUM neurons at 330 nM measured at holding potential -90 mV depolarized to +30 mV after 10 min by whole cell patch clamp assay relative to control.
Data set [13] addresses Voltage-dependent calcium channel alpha-1 subunit (Blattella germanica) (UniProt O18323). Put plainly: Inhibition of high voltage activated Cav channel in Periplaneta americana (American cockroach) DUM neurons assessed as effect on voltage-dependent activation at 330 nM measured at holding potential -90 mV depolarized to +70 mV with 10 mV increments after 10 min by whole cell patch clamp assay. Summed up: as §2

In data set [14] the target is Voltage-gated sodium channel Nav1 alpha subunit (Periplaneta americana) (UniProt D0E0C1). Put plainly: Inhibition of Nav channel in Periplaneta americana (American cockroach) DUM neurons assessed as effect on voltage-dependent activation at 330 nM measured at holding potential -90 mV depolarised to +70 mV with 10 mV increments for 10 min by whole cell patch clamp assay. Summed up:
(§4)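 Whole-cell voltage clamp of TTX-sensitive Na+ current in DUM neurons isolated from adult cockroaches and kept no longer than 24 h at 30°C. Bath (mM): NaCl 80, CsCl 5, CaCl2 1.8, TEA-Cl 50, 4-AP 5, HEPES 10, NiCl2 0.1, CdCl2 1, pH 7.4. Vh -90 mV; test pulse to -10 mV, or steps to +70 mV in 10-mV increments at 0.1 Hz. P-P/4 leak subtraction; 20–23°C.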

For data set [15], the system named is Mus musculus. The experiment in a line: Neurotoxicity against Mus musculus C57BL/6 (mouse) assessed as effect on behaviour at 500 pmol, icv. Conditions: in vivo, icv_or_intrathecal. It counts as toxicity, organism-based. In outline:
as §3

The target in data set [16] is Voltage-dependent calcium channel alpha-1 subunit (Blattella germanica) (UniProt O18323). Put plainly: Inhibition of voltage-gated calcium channel Cav-mediated late-sustained current in Periplaneta americana (American cockroach) DUM neurons assessed as effect on voltage-dependent activation at 6 nM measured at holding potential -80 mV in 10 mV increments depolarized to +40 mV after 10 min by whole cell patch clamp assay in presence of CdCl2. In outline: as §1
Sequence of Voltage-dependent calcium channel alpha-1 subunit (Blattella germanica) (O18323 as listed by the source): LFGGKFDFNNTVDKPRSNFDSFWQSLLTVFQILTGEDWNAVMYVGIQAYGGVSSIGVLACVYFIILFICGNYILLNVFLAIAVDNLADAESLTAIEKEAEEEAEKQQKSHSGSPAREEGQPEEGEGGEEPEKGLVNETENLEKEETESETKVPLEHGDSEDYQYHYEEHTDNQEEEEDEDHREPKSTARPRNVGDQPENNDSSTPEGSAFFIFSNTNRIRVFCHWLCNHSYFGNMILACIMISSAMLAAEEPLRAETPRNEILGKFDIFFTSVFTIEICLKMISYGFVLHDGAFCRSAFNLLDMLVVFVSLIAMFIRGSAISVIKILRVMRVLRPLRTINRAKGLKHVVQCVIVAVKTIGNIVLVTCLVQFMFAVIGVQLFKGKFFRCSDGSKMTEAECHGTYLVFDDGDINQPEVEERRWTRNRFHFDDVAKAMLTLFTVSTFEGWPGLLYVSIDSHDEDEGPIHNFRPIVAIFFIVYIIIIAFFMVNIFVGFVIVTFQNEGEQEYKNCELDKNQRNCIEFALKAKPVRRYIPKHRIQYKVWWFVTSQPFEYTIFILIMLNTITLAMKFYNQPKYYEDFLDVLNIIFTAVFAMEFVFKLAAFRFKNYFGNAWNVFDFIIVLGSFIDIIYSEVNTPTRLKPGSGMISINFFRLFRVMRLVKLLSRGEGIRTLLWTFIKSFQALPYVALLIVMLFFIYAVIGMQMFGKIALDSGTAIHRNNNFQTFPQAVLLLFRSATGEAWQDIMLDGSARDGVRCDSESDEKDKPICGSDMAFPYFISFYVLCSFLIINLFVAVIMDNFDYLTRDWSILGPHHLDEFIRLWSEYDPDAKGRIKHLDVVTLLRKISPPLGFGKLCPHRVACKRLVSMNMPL

For data set [17] the target is unchanged. The experiment in a line: Inhibition of high voltage activated Cav channel in Periplaneta americana (American cockroach) DUM neurons assessed as reduction in barium current at 330 nM measured at holding potential -90 mV depolarized to +30 mV after 10 min by whole cell patch clamp assay relative to control. Summed up: as §2
Data set [18] addresses Voltage-gated sodium channel Nav1 alpha subunit (Periplaneta americana) (UniProt D0E0C1). The experiment in a line: Inhibition of Nav channel in Periplaneta americana (American cockroach) DUM neurons assessed as remaining activity at 330 nM measured at holding potential -90 mV depolarized to -10 mV after 10 min by whole cell patch clamp assay relative to control. In outline: as §4

Data set [19] has as its target Voltage-dependent calcium channel alpha-1 subunit (Blattella germanica) (UniProt O18323). The experiment in a line: Inhibition of voltage-gated calcium channel Cav-mediated late-sustained current in Periplaneta americana (American cockroach) DUM neurons assessed as effect on voltage-dependent activation at 25 nM measured at holding potential -80 mV in 10 mV increments depolarized to +40 mV after 10 min by whole cell patch clamp assay in presence of CdCl2.

The target is the same in data set [20]. Put plainly: Inhibition of mid-low voltage activated Cav channel in Periplaneta americana (American cockroach) DUM neurons assessed as reduction in barium current at 330 nM measured at holding potential -90 mV depolarized to -20 mV after 10 min by whole cell patch clamp assay relative to control. In outline: as §2
For data set [21] the target is unchanged. Put plainly: Inhibition of voltage-gated calcium channel Cav-mediated fast-transient current in Periplaneta americana (American cockroach) DUM neurons assessed as effect on voltage-dependent activation at 25 nM measured at holding potential -80 mV in 10 mV increments depolarized to +40 mV after 10 min by whole cell patch clamp assay in presence of CdCl2. Summed up: as §1

The target in data set [22] is Voltage-gated sodium channel Nav1 alpha subunit (Periplaneta americana) (UniProt D0E0C1). Conditions: 300 nM.
Sequence of Voltage-gated sodium channel Nav1 alpha subunit (Periplaneta americana) (D0E0C1 as listed by the source): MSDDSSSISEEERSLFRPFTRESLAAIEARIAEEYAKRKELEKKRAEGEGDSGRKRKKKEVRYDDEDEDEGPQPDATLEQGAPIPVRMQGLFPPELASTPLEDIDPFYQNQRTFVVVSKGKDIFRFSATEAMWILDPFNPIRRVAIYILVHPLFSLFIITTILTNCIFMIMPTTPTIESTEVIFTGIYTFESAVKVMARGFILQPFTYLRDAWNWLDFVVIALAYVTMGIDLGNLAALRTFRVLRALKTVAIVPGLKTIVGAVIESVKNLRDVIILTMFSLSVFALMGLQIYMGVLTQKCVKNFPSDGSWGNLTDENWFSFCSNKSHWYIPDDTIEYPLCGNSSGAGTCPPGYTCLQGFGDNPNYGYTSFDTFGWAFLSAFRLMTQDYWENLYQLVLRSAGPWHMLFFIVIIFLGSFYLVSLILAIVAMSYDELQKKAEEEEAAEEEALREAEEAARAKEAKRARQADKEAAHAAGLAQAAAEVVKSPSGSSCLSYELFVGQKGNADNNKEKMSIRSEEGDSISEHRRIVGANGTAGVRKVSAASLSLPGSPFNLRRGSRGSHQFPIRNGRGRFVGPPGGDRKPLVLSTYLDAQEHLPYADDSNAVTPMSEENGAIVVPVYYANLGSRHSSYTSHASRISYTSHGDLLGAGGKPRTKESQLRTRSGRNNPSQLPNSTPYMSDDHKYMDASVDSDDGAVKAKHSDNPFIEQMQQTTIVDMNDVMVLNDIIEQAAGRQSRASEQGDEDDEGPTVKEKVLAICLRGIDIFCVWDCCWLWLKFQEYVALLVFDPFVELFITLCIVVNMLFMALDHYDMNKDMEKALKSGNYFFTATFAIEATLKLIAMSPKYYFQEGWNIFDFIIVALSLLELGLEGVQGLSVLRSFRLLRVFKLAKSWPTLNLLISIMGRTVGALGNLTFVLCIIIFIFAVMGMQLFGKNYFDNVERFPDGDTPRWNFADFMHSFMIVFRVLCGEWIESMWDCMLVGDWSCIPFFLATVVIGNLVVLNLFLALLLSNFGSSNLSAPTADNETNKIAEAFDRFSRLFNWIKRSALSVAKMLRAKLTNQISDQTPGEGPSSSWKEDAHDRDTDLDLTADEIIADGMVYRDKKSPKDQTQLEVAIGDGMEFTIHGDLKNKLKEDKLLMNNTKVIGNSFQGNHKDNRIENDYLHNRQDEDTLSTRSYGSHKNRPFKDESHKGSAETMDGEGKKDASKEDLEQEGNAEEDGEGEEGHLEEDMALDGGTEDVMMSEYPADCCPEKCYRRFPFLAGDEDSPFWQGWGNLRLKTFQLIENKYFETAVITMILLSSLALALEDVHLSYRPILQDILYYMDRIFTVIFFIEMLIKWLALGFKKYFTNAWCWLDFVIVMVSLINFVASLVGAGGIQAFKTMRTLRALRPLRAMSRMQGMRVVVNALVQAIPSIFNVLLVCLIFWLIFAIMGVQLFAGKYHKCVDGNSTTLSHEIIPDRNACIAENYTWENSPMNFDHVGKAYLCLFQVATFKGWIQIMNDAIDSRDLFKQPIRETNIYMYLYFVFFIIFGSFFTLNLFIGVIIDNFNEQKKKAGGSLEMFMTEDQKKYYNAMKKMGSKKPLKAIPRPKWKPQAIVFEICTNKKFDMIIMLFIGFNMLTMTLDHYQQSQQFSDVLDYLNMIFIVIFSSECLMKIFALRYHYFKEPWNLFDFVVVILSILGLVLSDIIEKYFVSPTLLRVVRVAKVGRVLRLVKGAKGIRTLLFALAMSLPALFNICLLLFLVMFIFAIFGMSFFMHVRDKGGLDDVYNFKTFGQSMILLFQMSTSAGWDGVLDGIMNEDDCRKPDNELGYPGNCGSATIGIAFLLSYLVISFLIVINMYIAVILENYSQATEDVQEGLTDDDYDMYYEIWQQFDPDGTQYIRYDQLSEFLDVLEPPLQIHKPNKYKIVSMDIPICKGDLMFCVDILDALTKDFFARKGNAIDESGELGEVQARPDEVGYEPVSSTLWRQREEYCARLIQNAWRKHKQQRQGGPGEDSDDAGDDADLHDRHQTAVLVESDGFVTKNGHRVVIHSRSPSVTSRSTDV

Consider `CSCC[C@@H]1NC(=O)[C@H](CC(=O)O)NC(=O)[C@H](CCC(=O)O)NC(=O)[C@@H]2CSSC[C@H](NC(=O)[C@@H](N)Cc3ccc(O)cc3)C(=O)N[C@@H](CCC(N)=O)C(=O)N[C@@H](CCCCN)C(=O)N[C@@H](Cc3ccccc3)C(=O)N[C@@H](CC(C)C)C(=O)N[C@@H](Cc3c[nH]c4ccccc34)C(=O)N[C@@H]([C@@H](C)O)C(=O)N[C@H]3CSSC[C@H](NC(=O)[C@H](C(C)C)NC1=O)C(=O)N[C@@H](CCC(=O)O)C(=O)N[C@@H](CC(C)C)C(=O)N[C@@H](Cc1c[nH]c4ccccc14)C(=O)N[C@H](C(=O)N[C@@H](CCCCN)C(=O)N[C@@H](CC(C)C)C(=O)N[C@@H](CCC(=O)O)C(=O)N[C@@H](CCCCN)C(=O)O)CSSC[C@H](NC(=O)[C@H](CCCCN)NC(=O)[C@H](CCCNC(=N)N)NC(=O)[C@H](CCC(=O)O)NC(=O)[C@H]([C@@H](C)O)NC(=O)[C@H](CC(=O)O)NC3=O)C(=O)N2` (H-YCQKFLWTCDTERKCCEDMVCELWCKLEK-OH; disulfide 2-16, 9-21, 15-25), for which the inhibition result in data set [1] is “Dose-dependent effect”; in data set [3], “Dose-dependent effect”; in data set [9], 31%. Besides, the outcome with Gryllus bimaculatus [2] and in the data set on Gryllus bimaculatus [11] was Active. Besides, the inhibition result in [4] and in data set [12] was “Active” throughout. For the same molecule, the inhibition entry in [5], in data set [6], in data set [7], in data set [10], in data set [13] and in data set [14] was “inactive” throughout. The inhibition result in data set [16] was “inactive”. Besides, the Activity entry in the data set on Mus musculus [8] and in the data set on Mus musculus [15] was “Non-toxic” each time.

Consider `CSCC[C@@H]1NC(=O)[C@H](CC(=O)O)NC(=O)[C@H](CCC(=O)O)NC(=O)[C@@H]2CSSC[C@H](NC(=O)[C@@H](N)Cc3ccc(O)cc3)C(=O)N[C@@H](CCC(N)=O)C(=O)N[C@@H](CCCCN)C(=O)N[C@@H](Cc3ccccc3)C(=O)N[C@@H](CC(C)C)C(=O)N[C@@H](Cc3c[nH]c4ccccc34)C(=O)N[C@@H]([C@@H](C)O)C(=O)N[C@H]3CSSC[C@H](NC(=O)[C@H](C(C)C)NC1=O)C(=O)N[C@@H](CCC(=O)O)C(=O)N[C@@H](CC(C)C)C(=O)N[C@@H](Cc1c[nH]c4ccccc14)C(=O)N[C@H](C(=O)N[C@@H](CCCCN)C(=O)N[C@@H](Cc1ccc(O)cc1)C(=O)N[C@@H](CCCCN)C(=O)N[C@@H](CCC(=O)O)C(=O)O)CSSC[C@H](NC(=O)[C@H](CCCCN)NC(=O)[C@H](CCCNC(=N)N)NC(=O)[C@H](CCC(=O)O)NC(=O)[C@H]([C@@H](C)O)NC(=O)[C@H](CC(=O)O)NC3=O)C(=O)N2` (H-YCQKFLWTCDTERKCCEDMVCELWCKYKE-OH; disulfide 2-16, 9-21, 15-25), for which the inhibition result in [1] is “Dose-dependent effect”; in [3], “Dose-dependent effect”; in data set [17], 7%; in [20], 10%. Besides, the outcome in the data set with Gryllus bimaculatus [2] and in the data set with Gryllus bimaculatus [11] was Active. The inhibition result in data set [4], in [6], in [7], in data set [9], in data set [19] and in data set [10] was “inactive” throughout. Moreover, the inhibition entry in [13], in data set [14] and in [21] was “inactive” each time. The results for the Activity entry (in the data set on Mus musculus [8]; in [18]; in the data set on Mus musculus [15]) were “Non-toxic”, 92% and “Non-toxic”, respectively. The inhibition result in [12] is “Active”.

Turning to `NC1=N[C@H](O)[C@H]2[C@H]3O[C@]4(O)O[C@@H]([C@@H](O)[C@@]2(N1)[C@@H]4O)[C@]3(O)CO`, the inhibition result in [22] is “Active”.
